Measurements reported in ChEMBL document CHEMBL1782009, “Synthesis and characterization of new types of halogenated and alkylated imidazolidineiminothiones and a comparative study of their antitumor, antibacterial, and antifungal activities” (Eur J Med Chem, 2011).
Converted amounts (≈) assume the structure as drawn.

Assays:
HCT-116 [1] = assay: Cytotoxicity against human HCT116 cells assessed as surviving fraction at 50 ug/ml after 48 hrs by SRB assay relative to control; type: functional
Method in brief: (§1)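 SRB assay per Skehan: compounds at 5.0, 12.5, 25 and 50 were added to cell monolayers in triplicate wells per dose for 48 h at 37 °C, 5% CO2. Cells were then fixed and stained with SRB, excess stain was removed with acetic acid, and bound dye was recovered in Tris EDTA. Surviving fraction was plotted against concentration, and IC50 was read from the dose–response curves.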

HepG2 [2] = assay: Cytotoxicity against human HepG2 cells after 48 hrs by SRB assay; type: functional, cell-based; details: HepG2, 48 h; method in brief: as §1
MCF7 [3] = assay: Cytotoxicity against human MCF7 cells assessed as surviving fraction at 25 ug/ml after 48 hrs by SRB assay relative to control; type: functional; method in brief: as §1
HEp-2 [4] = assay: Cytotoxicity against human Hep2 cells after 48 hrs by SRB assay; type: functional, cell-based; details: HEp-2, 48 h; method in brief: as §1
HeLa [5] = assay: Cytotoxicity against human HeLa cells assessed as surviving fraction at 50 ug/ml after 48 hrs by SRB assay relative to control; type: functional; method in brief: as §1
HepG2 [6] = assay: Cytotoxicity against human HepG2 cells assessed as surviving fraction at 25 ug/ml after 48 hrs by SRB assay relative to control; type: functional; method in brief: as §1
Aspergillus flavus = assay: Antifungal activity against Aspergillus flavus at 5 mg/ml by agar disc diffusion method; type: functional; details: read-out: DIZ
HCT-116 [7] = assay: Cytotoxicity against human HCT116 cells assessed as surviving fraction at 12.5 ug/ml after 48 hrs by SRB assay relative to control; type: functional; method in brief: as §1
MCF7 [8] = assay: Cytotoxicity against human MCF7 cells assessed as surviving fraction at 50 ug/ml after 48 hrs by SRB assay relative to control; type: functional; method in brief: as §1
HeLa [9] = assay: Cytotoxicity against human HeLa cells assessed as surviving fraction at 12.5 ug/ml after 48 hrs by SRB assay relative to control; type: functional; method in brief: as §1
HCT-116 [10] = assay: Cytotoxicity against human HCT116 cells assessed as surviving fraction at 25 ug/ml after 48 hrs by SRB assay relative to control; type: functional; method in brief: as §1
HCT-116 [11] = assay: Cytotoxicity against human HCT116 cells assessed as surviving fraction at 5 ug/ml after 48 hrs by SRB assay relative to control; type: functional; method in brief: as §1
Escherichia coli = assay: Antibacterial activity against Escherichia coli NCTC 10416 at 5 mg/ml after 24 hrs by agar disc diffusion method; type: functional; details: NCTC 10416, 24 h, read-out: DIZ
Method in brief: (§2)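 Agar well-diffusion using 1 cm wells, each loaded with 100 of compound solution (5 mg/mL in DMF). Bacteria were maintained on nutrient agar and plated as a standard suspension. Plates were incubated 24 h at 35 °C, and inhibition zone diameters were measured.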

Candida albicans = assay: Antifungal activity against Candida albicans IMRU 3669 at 5 mg/ml by agar disc diffusion method; type: functional; details: read-out: DIZ
MCF7 [12] = assay: Cytotoxicity against human MCF7 cells assessed as surviving fraction at 5 ug/ml after 48 hrs by SRB assay relative to control; type: functional; method in brief: as §1
HEp-2 [13] = assay: Cytotoxicity against human Hep2 cells assessed as surviving fraction at 25 ug/ml after 48 hrs by SRB assay relative to control; type: functional; method in brief: as §1
HeLa [14] = assay: Cytotoxicity against human HeLa cells assessed as surviving fraction at 5 ug/ml after 48 hrs by SRB assay relative to control; type: functional; method in brief: as §1
HepG2 [15] = assay: Cytotoxicity against human HepG2 cells assessed as surviving fraction at 50 ug/ml after 48 hrs by SRB assay relative to control; type: functional; method in brief: as §1
HEp-2 [16] = assay: Cytotoxicity against human Hep2 cells assessed as surviving fraction at 12.5 ug/ml after 48 hrs by SRB assay relative to control; type: functional; method in brief: as §1
HCT-116 [17] = assay: Cytotoxicity against human HCT116 cells after 48 hrs by SRB assay; type: functional, cell-based; details: HCT-116, 48 h; method in brief: as §1
Staphylococcus aureus = assay: Antibacterial activity against Staphylococcus aureus NCTC 7447 at 5 mg/ml after 24 hrs by agar disc diffusion method; type: functional; details: NCTC 7447, 24 h, read-out: DIZ; method in brief: as §2
HEp-2 [18] = assay: Cytotoxicity against human Hep2 cells assessed as surviving fraction at 50 ug/ml after 48 hrs by SRB assay relative to control; type: functional; method in brief: as §1
[19] = Antitumor activity against mouse EAC cells assessed as inhibition of cell viability at 100 ug/ml by Trypan blue assay; type: functional; details: Ehrlich
Method in brief: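 EAC cells were taken by needle aspiration of ascitic fluid from preinoculated mice and diluted 1:10 in saline. Then 0.1 mL of cell suspension, 0.8 mL RPMI 1640 and 0.1 mL compound were incubated 2 h at 37 °C. Dead cells were counted by trypan blue exclusion, and % non-viable = non-viable/total cells × 100.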

HeLa [20] = assay: Cytotoxicity against human HeLa cells after 48 hrs by SRB assay; type: functional, cell-based; method in brief: as §1
Micrococcus luteus = assay: Antibacterial activity against Sarcina lutea ATCC 934 at 5 mg/ml after 24 hrs by agar disc diffusion method; type: functional; details: ATCC 934, 24 h, read-out: DIZ; method in brief: as §2
MCF7 [21] = assay: Cytotoxicity against human MCF7 cells after 48 hrs by SRB assay; type: functional, cell-based; details: MCF7, 48 h; method in brief: as §1
HepG2 [22] = assay: Cytotoxicity against human HepG2 cells assessed as surviving fraction at 5 ug/ml after 48 hrs by SRB assay relative to control; type: functional; method in brief: as §1
Bacillus subtilis = assay: Antibacterial activity against Bacillus subtilis NCTC 1040 at 5 mg/ml after 24 hrs by agar disc diffusion method; type: functional; details: NCTC 1040, 24 h, read-out: DIZ; method in brief: as §2
HeLa [23] = assay: Cytotoxicity against human HeLa cells assessed as surviving fraction at 25 ug/ml after 48 hrs by SRB assay relative to control; type: functional; method in brief: as §1
HEp-2 [24] = assay: Cytotoxicity against human Hep2 cells assessed as surviving fraction at 5 ug/ml after 48 hrs by SRB assay relative to control; type: functional; method in brief: as §1
HepG2 [25] = assay: Cytotoxicity against human HepG2 cells assessed as surviving fraction at 12.5 ug/ml after 48 hrs by SRB assay relative to control; type: functional; method in brief: as §1
MCF7 [26] = assay: Cytotoxicity against human MCF7 cells assessed as surviving fraction at 12.5 ug/ml after 48 hrs by SRB assay relative to control; type: functional; method in brief: as §1

Compound | Activity (HCT-116 [1]) | IC50 (HepG2 [2]) | Activity (MCF7 [3]) | IC50 (HEp-2 [4]) | Activity (HeLa [5]) | Activity (HepG2 [6]) | zone of inhibition at 5000 µg/mL (Aspergillus flavus) | Activity (HCT-116 [7]) | Activity (MCF7 [8]) | Activity (HeLa [9]) | Activity (HCT-116 [10]) | Activity (HCT-116 [11]) | zone of inhibition at 5000 µg/mL (Escherichia coli) | zone of inhibition at 5000 µg/mL (Candida albicans) | Activity (MCF7 [12]) | Activity (HEp-2 [13]) | Activity (HeLa [14]) | Activity (HepG2 [15]) | Activity (HEp-2 [16]) | IC50 (HCT-116 [17]) | other results
COc1ccc(N2C(=O)N(c3ccc(SC)cc3)C(=N)C2=S)c(OC)c1 | 0.35 | 11.8 µg/mL (≈ 30.5 µM) | 0.19 | 12.1 µg/mL (≈ 31.2 µM) | 0.22 | 0.19 | 14 mm | 0.42 | 0.28 | 0.37 | 0.24 | 0.74 | 19 mm | 20 mm | 0.68 | 0.2 | 0.74 | 0.24 | 0.49 | 10.6 µg/mL (≈ 27.4 µM) | zone of inhibition at 5000 µg/mL (Staphylococcus aureus): 18 mm; Activity (HEp-2 [18]): 0.27; inhibition at 100 µg/mL [19]: 70%; IC50 (HeLa [20]): 9.83 µg/mL (≈ 25.4 µM); zone of inhibition at 5000 µg/mL (Micrococcus luteus): 18 mm; IC50 (MCF7 [21]): 12 µg/mL (≈ 31 µM); Activity (HepG2 [22]): 0.69; zone of inhibition at 5000 µg/mL (Bacillus subtilis): 18 mm; Activity (HeLa [23]): 0.2; Activity (HEp-2 [24]): 0.71; Activity (HepG2 [25]): 0.47; Activity (MCF7 [26]): 0.49
COc1ccc(N2C(=O)N(c3ccc(C)cc3)C(=N)C2=S)c(OC)c1 | 0.26 | 6.78 µg/mL (≈ 19.1 µM) | 0.21 | 7.09 µg/mL (≈ 19.9 µM) | 0.26 | 0.23 | 14 mm | 0.15 | 0.29 | 0.14 | 0.2 | 0.38 | 25.5 mm | 17.5 mm | 0.43 | 0.16 | 0.24 | 0.24 | 0.31 | 4.04 µg/mL (≈ 11.4 µM) | zone of inhibition at 5000 µg/mL (Staphylococcus aureus): 22 mm; Activity (HEp-2 [18]): 0.3; inhibition at 100 µg/mL [19]: 70%; IC50 (HeLa [20]): 2.97 µg/mL (≈ 8.36 µM); zone of inhibition at 5000 µg/mL (Micrococcus luteus): 25 mm; IC50 (MCF7 [21]): 4.34 µg/mL (≈ 12.2 µM); Activity (HepG2 [22]): 0.6; zone of inhibition at 5000 µg/mL (Bacillus subtilis): 22.5 mm; Activity (HeLa [23]): 0.22; Activity (HEp-2 [24]): 0.6; Activity (HepG2 [25]): 0.22; Activity (MCF7 [26]): 0.21
N=C1C(=S)N(c2ccc(Cl)cc2)C(=O)N1Cc1ccccc1 | 0.28 | 4.34 µg/mL (≈ 13.2 µM) | 0.16 | 3.28 µg/mL (≈ 9.95 µM) | 0.33 | 0.21 | 18 mm | 0.22 | 0.2 | 0.18 | 0.16 | 0.24 | 22 mm | 22 mm | 0.49 | 0.16 | 0.44 | 0.3 | 0.22 | 4.19 µg/mL (≈ 12.7 µM) | zone of inhibition at 5000 µg/mL (Staphylococcus aureus): 21 mm; Activity (HEp-2 [18]): 0.28; inhibition at 100 µg/mL [19]: 80%; IC50 (HeLa [20]): 9.68 µg/mL (≈ 29.4 µM); zone of inhibition at 5000 µg/mL (Micrococcus luteus): 20 mm; IC50 (MCF7 [21]): 4.65 µg/mL (≈ 14.1 µM); Activity (HepG2 [22]): 0.45; zone of inhibition at 5000 µg/mL (Bacillus subtilis): 21 mm; Activity (HeLa [23]): 0.29; Activity (HEp-2 [24]): 0.24; Activity (HepG2 [25]): 0.22; Activity (MCF7 [26]): 0.12
